Assay outcomes deposited in PubChem by several laboratories.
An excerpt weighted towards active compounds, which were near 2.2% of everything screened.
rCAG RNA binder = r(CAG) repeat RNA binding; TO-PRO-1 dye displacement fluorescence; inhibition, % at 3 µM; 370,000 tested, 1.3% active;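 active means inhibition above the plate cutoff, the mean of all test compounds on that plate plus 3 SD, cut at about 35% in these data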;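 further: 0% = DMSO alone and 100% = 100 µM mitoxantrone as full dye displacement; higher means more dye released from RNA so lower well fluorescence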
ASAP1 inh = ASAP1 ArfGAP inhibition | Q9ULH1 | ASAP1-stimulated ARF1 GTP hydrolysis, GDP FP detection | inhibition, % at 16.5 µM | 360,000 tested, 0.19% active; in the data active means inhibition above about 25%;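 further: 0% = vehicle with enzyme and substrate and 100% = no enzyme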
Target sequence (Q9ULH1 325-724 limits assumed): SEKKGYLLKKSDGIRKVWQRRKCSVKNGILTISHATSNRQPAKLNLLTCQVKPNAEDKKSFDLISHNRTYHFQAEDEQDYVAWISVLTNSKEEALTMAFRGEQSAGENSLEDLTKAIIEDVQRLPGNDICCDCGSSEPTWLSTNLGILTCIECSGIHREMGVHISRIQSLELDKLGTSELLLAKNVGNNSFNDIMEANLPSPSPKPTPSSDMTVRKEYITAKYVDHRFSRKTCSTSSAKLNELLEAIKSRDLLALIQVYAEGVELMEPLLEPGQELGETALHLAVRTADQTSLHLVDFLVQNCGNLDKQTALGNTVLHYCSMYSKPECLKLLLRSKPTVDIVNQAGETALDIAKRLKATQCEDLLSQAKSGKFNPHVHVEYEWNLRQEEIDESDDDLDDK
ARFGAP1 inh = rat ARFGAP1 inhibition. Arfgap1-stimulated ARF1 GTP hydrolysis, GDP FP detection. inhibition, % at 16.5 µM. 360,000 tested, 0.26% active. AID 651572;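 active means inhibition above a per-plate limit, mean inhibition of low control wells plus 3 SD, cut at about 25% in these data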;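 further: 0% = DMSO wells with enzyme and 100% = wells lacking Arfgap1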
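system = rat Arfgap1 catalytic domain, aa 1-136 | technique = FP, GDP Alexa 633 tracer displaced from anti-GDP antibody, 620/688 nm | compound = one concentration, 16.5 µM, DMSO 1.26% | medium = HEPES-based buffer, pH 7.5 | timing = compound-enzyme preincubation 20 min, reaction 120 min, detection 60 min, 25 °C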
NadD block = inhibitors of Staphylococcus aureus NadD; 360,000 tested, 0.78% active; inhibition, % at 20 µM; purified NadD enzyme, colorimetric absorbance read-out; in the data active means inhibition above about 26%
NadD conf = NadD (S. aureus) inhibition, single concentration confirmation | 2,000 tested, 13% active | inhibition, % at 20 µM | purified S. aureus NadD, colorimetric enzyme assay | shares compounds with NadD block; in the data active means inhibition mostly above about 42%, no sharp cut-off; inactive means mostly below about 42%
Numbers without * were called inactive; · = no result given.

SMILES	rCAG RNA binder	ASAP1 inh	ARFGAP1 inh	NadD block	others
COC(=O)[C@]12C[C@H](CC(=O)NCCc3ccccc3OC)C(=O)N(Cc3ccco3)C1=C[C@H](C(C)(C)C)O[C@@H]2C	0	·	·	·
Cc1sc(NC(=O)Cc2ccc3c(c2)OCO3)nc1-c1ccc2c(c1)CCN2C(=O)c1ccccc1F	4	4	-7	37*	NadD conf=20
CCn1c2ccccc2c2cc(NC(=O)COC(=O)c3cc(Cl)cc(Cl)c3)ccc21	3	·	·	·
O=C(O)c1ccc(N=Nc2c(O)[nH]c3ccc(Br)cc23)cc1	2	13	2	1
Cc1cc([N+](=O)[O-])c2[nH]c(C(=O)N/N=C/c3ccccc3C(=O)O)c(-c3ccccc3)c2c1	10	-12	-15	34*	NadD conf=6
N#C/C(=C\c1cn(-c2ccccc2)nc1-c1cc2ccccc2o1)c1nc2ccccc2[nH]1	3	-2	0	29*	NadD conf=12
Nc1nc(=S)[nH]c2c1C1(CCCCC1)Cc1ccccc1-2	1	10	-1	35*	NadD conf=17
Cn1c(=O)c2[nH]c(NN=Cc3cccc(Br)c3)nc2n(C)c1=O	14	16	1	-9
COc1cc(C#Cc2c(-c3cncn3C)n(C)c3ccc(-c4ccc(OC)c(OC)c4)cc23)cc(OC)c1	12	5	8	38*	NadD conf=24
Cc1nc2c(=O)[nH]c(=S)[nH]c2[nH]c1=O	26	-4	-8	5
CC(C)c1ccc2oc(-c3ccc(NC(=O)c4ncn[nH]4)cc3)nc2c1	10	2	12	39*	NadD conf=9
COc1ccc(/C=N/NC(=O)c2cc(-c3ccc(C)cc3C)nc3ccccc23)cc1COC(C)=O	10	4	24	38*	NadD conf=-3
CCN=C1S/C(=C\c2ccc(-c3cccc(C(=O)O)c3)o2)C(=O)N1CC	·	·	·	6
NC(=O)[C@H]1CC2(CC(c3cccc(NC(=O)CC(c4ccccc4)c4ccccc4)c3)=NO2)CN1C(=O)CC(c1ccccc1)c1ccccc1 (some centres undefined)	14	6	16	42*	NadD conf=19
O=C(Nc1ccc(Cl)c(Cl)c1)Nc1ccc(N2CCCC2)c(S(=O)(=O)Nc2ccccc2Cl)c1	33	20	21	31*	NadD conf=36
O=c1[nH]c(NNC(=S)NCc2ccccc2)nc2c1C1(CCCCC1)Cc1ccccc1-2	18	8	7	37*	NadD conf=53*
COc1ccc(-c2cc(C#N)nc(N3CCNCC3)n2)cc1	15	53*	75*	45*	NadD conf=37
COc1cc(/C=N/NC(=O)Cn2nc([N+](=O)[O-])cc2C)cc(Br)c1OCc1ccccc1	4	17	-3	35*	NadD conf=10
OCCCn1c(C2CCCN2c2nc(-c3ccc(F)cc3)cs2)nc2cc(Cl)c(N3CCCCC3)cc21 (centres undefined)	9	5	-3	33*	NadD conf=5
O=C(Nc1ccc(N2CCCC2)cc1)c1cc(Cl)ccc1Cl	14	11	12	52*	NadD conf=12
COc1cc(/C=C2/C(=N)N3N=C(CC(=O)N4CCOCC4)SC3=NC2=O)ccc1OC(C)c1ccccc1 (centres undefined)	30	-2	-2	25
Cc1cc(C)c(S(=O)(=O)Nc2nnc(C)s2)c(C)c1	7	-8	2	-8
CN(CCc1ccccn1)C(=O)c1cc2ccccn2n1	4	·	·	·
O=c1[nH]c2ccc(Cl)cc2c(-c2ccccc2)c1SC(=S)N1CCCCC1	9	-10	-9	37*	NadD conf=7
C=CC[C@@H]1NN2C(=O)[C@@H](C)[C@@H]3c4ccccc4C=NN3[C@@H]2c2ccccc21	10	·	·	·
Cc1cccc(S(=O)(=O)c2c(N)n(/N=C/c3ccco3)c3nc4ccccc4nc23)c1	13	8	0	41*	NadD conf=11
Cc1cc(C(=O)NN=Cc2ccccc2C(=O)O)n[nH]1	3	·	·	·
COC(=O)CSc1nnc(-c2cc(-c3ccccc3)n[nH]2)n1N	2	·	·	·
CCOC(=O)[C@@]12CCCC3=C1N(CCC3)C(=O)[C@H]2CC(=O)NCCCOC	-1	·	·	·
